ChEMBL document CHEMBL5107950, “Structure-based design of haloperidol analogues as inhibitors of acetyltransferase Eis from Mycobacterium tuberculosis to overcome kanamycin resistance” (RSC Med Chem, 2021)
pIC50, pKi: −log10 of the molar value. In brackets after ≈: the same amount, converted by molar mass. Activity calls are given as the source filed them. No cut-off for these calls is given here.

Key:
[1] = tested on: Mycobacterium tuberculosis; assay: Potentiation of kanamycin-induced antibacterial activity against Mycobacterium tuberculosis H37Rv assessed as kanamycin MIC incubated for 1 day followed by kanamycin addition for 6 days and by Alamar blue assay; format: functional; settings: 168 h, time 7 day
How it was run: (§1)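 Mtb in 7H9 + 10% ADC, 0.05% Tween 80, 0.4% glycerol at 37 °C. Inoculum adjusted to OD600 0.2, diluted 1:25. Cells preincubated 24 h at 37 °C with compound (100 µL of 200 µM solution). KAN then added: H37Rv at 2.5 and 1.25 µg/mL; K204 at 10, 5, 2.5, 1.25 µg/mL. Incubated 6 days, AlamarBlue added, colour read at 24 and 48 h. MIC = lowest KAN with no colour change. At least twice in duplicate.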

Mycobacterium avium [2] = assay: Antibacterial activity against Mycobacterium avium ATCC 25921 in presence of clofazimine by checkerboard assay; format: functional, organism-based
How it was run: (§2)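 Checkerboard in 96-well plates. Antibiotic two-fold serially diluted along columns, haloperidol derivative two-fold along rows. Bacteria prepared as for the MIC determination. MICs alone and in combination used to calculate FICI. At least duplicate independent trials.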

[3] = tested on: Mycobacterium intracellulare; assay: Antibacterial activity against Mycobacterium intracellulare ATCC 13950 in presence of spectinomycin by checkerboard assay; format: functional, organism-based; how it was run: as §2
Mycobacterium avium [4] = assay: Antibacterial activity against Mycobacterium avium ATCC 25921 in presence of clarithromycin by checkerboard assay; format: functional, organism-based; how it was run: as §2
[5] = tested on: Mycolicibacterium smegmatis; assay: Synergistic antibacterial activity against Mycobacterium smegmatis mc2 155 assessed as fold reduction in MIC value at 8 ug/ml in presence of spectinomycin by checkerboard assay; format: functional; settings: dose 8 µg/ml
[6] = tested on: Mycobacterium tuberculosis; assay: Antibacterial activity against Mycobacterium tuberculosis H37Ra ATCC NRS22 assessed as inhibition of bacterial growth incubated upto 3 weeks hrs by resazurin dye based double-dilution method; format: functional; settings: H37Ra ATCC NRS22, 504 h
How it was run: (§3)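 Double-dilution broth MIC. Media: M. smegmatis, Mueller-Hinton; M. abscessus, 7H9 + 0.05% Tween80 + 0.4% glycerol; mc²6230, 7H9 + 0.05% tyloxapol, 0.5% glycerol, 10% OADC, 0.2% casamino acids, 24 µg/mL pantothenate; other mycobacteria, 7H9 + 0.05% Tween80, 0.4% glycerol, 10% ADC. Inoculum from agar set to 0.5 McFarland, then diluted 1:100.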

[7] = tested on: Mycolicibacterium smegmatis; assay: Antibacterial activity against Mycobacterium smegmatis mc2 155 assessed as inhibition of bacterial growth incubated upto 3 weeks hrs by resazurin dye based double-dilution method; format: functional; settings: mc2 155, 504 h; how it was run: as §3
N-acetyltransferase Eis [8] = target: T1, N-acetyltransferase Eis (Mycobacterium tuberculosis (strain ATCC 25618 / H37Rv), UniProt P9WFK7); assay: Inhibition of Mycobacterium tuberculosis Eis assessed as Eis-mediated kanamycin acetylation preincubated for 10 mins followed by substrate addition and measured for 2 to 5 mins using acetyl-CoA as substrate in presence of kanamycin by UV-Vis spectroscopy analysis
T1 sequence (P9WFK7 whole entry): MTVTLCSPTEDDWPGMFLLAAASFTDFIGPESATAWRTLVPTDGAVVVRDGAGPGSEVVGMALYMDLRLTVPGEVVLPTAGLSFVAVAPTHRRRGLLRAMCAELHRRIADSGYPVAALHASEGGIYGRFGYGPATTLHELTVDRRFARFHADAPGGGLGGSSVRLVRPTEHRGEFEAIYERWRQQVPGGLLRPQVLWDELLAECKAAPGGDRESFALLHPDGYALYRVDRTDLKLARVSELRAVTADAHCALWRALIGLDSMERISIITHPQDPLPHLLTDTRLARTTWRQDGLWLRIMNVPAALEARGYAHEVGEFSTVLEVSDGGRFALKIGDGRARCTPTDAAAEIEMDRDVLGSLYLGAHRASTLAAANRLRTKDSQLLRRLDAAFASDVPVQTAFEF
How it was run: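 Recombinant Eis (1 µM) mixed with KAN (400 µM) in 50 mM Tris-HCl pH 8.0 and preincubated 10 min with 5-fold serially diluted inhibitor (10% DMSO in buffer). Reaction started with AcCoA and DTNB (2 mM each, as added). Absorbance read every 30 s for 20 min. Initial rates (first 2-5 min) fitted to Hill plot for IC50. At least triplicate.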

Mycobacterium avium [9] = assay: Antibacterial activity against Mycobacterium avium ATCC 25921 assessed as inhibition of bacterial growth incubated upto 3 weeks hrs by resazurin dye based double-dilution method; format: functional; settings: ATCC 25921, 504 h; how it was run: as §3
[10] = tested on: Mycobacterium intracellulare; assay: Antibacterial activity against Mycobacterium intracellulare ATCC 13950 assessed as inhibition of bacterial growth incubated upto 3 weeks hrs by resazurin dye based double-dilution method; format: functional; settings: ATCC 13950, 504 h; how it was run: as §3
[11] = tested on: Mycobacteroides abscessus; assay: Antibacterial activity against Mycobacterium abscessus ATCC 19977 assessed as inhibition of bacterial growth incubated upto 3 weeks hrs by resazurin dye based double-dilution method; format: functional; settings: ATCC 19977, 504 h; how it was run: as §3
[12] = tested on: Mycobacterium intracellulare; assay: Antibacterial activity against Mycobacterium intracellulare ATCC 13950 in presence of clofazimine by checkerboard assay; format: functional, organism-based; how it was run: as §2
[13] = Metabolic stability in human liver microsomes at 2 to 4 uM incubated for 30 mins by LC-MS/MS analysis; format: ADME, Microsome; settings: dose 2-4 µM, read-out: Stability
[14] = tested on: Mycobacterium intracellulare; assay: Antibacterial activity against Mycobacterium intracellulare ATCC 13950 in presence of clarithromycin by checkerboard assay; format: functional, organism-based; how it was run: as §2
[15] = tested on: Mycolicibacterium smegmatis; assay: Synergistic antibacterial activity against Mycobacterium smegmatis mc2 155 assessed as fold reduction in MIC value at 8 ug/ml in presence of clofazimine by checkerboard assay; format: functional, organism-based; settings: dose 8.0 µg/ml
[16] = tested on: Mycobacteroides abscessus; assay: Synergistic antibacterial activity against Mycobacterium abscessus ATCC 19977 assessed as reduction in bacterial growth presence of spectinomycin by checkerboard assay; format: functional, organism-based; how it was run: as §2
[17] = tested on: Mycobacterium tuberculosis; assay: Potentiation of kanamycin-induced antibacterial activity against Mycobacterium tuberculosis K204 assessed as kanamycin MIC incubated for 1 day followed by kanamycin addition for 6 days and by Alamar blue assay; format: functional; settings: K204, 168 h, time 7 day; how it was run: as §1
[18] = tested on: Mycobacteroides abscessus; assay: Synergistic antibacterial activity against Mycobacterium abscessus ATCC 19977 in presence of clofazimine by checkerboard assay; format: functional, organism-based; how it was run: as §2
[19] = Metabolic stability in mouse liver microsomes at 2 to 4 uM incubated for 30 mins by LC-MS/MS analysis; format: ADME, Microsome; settings: dose 2-4 µM, read-out: Stability
Mycobacterium avium [20] = assay: Antibacterial activity against Mycobacterium avium ATCC 25921 in presence of spectinomycin by checkerboard assay; format: functional, organism-based; how it was run: as §2
[21] = tested on: Mycolicibacterium smegmatis; assay: Synergistic antibacterial activity against Mycobacterium smegmatis mc2 155 assessed as fold reduction in MIC value at 8 ug/ml in presence of clarithromycin by checkerboard assay; format: functional; settings: dose 8 µg/ml
[22] = tested on: Mycobacterium tuberculosis; assay: Synergistic antibacterial activity against Mycobacterium tuberculosis H37Ra ATCC NRS22 in presence of spectinomycin by checkerboard assay; format: functional, organism-based; how it was run: as §2
[23] = tested on: Mycobacteroides abscessus; assay: Synergistic antibacterial activity against Mycobacterium abscessus ATCC 19977 in presence of clarithromycin by checkerboard assay; format: functional, organism-based; how it was run: as §2
[24] = tested on: Mycobacterium tuberculosis; assay: Antibacterial activity against Mycobacterium tuberculosis K204 assessed as inhibition of bacterial growth at 100 uM incubated for 24 hrs by Alamar blue assay; format: functional, organism-based
J774.A1 [25] = assay: Cytotoxicity against mouse J774.A1 cells assessed as reduction in cell viability at 25 uM incubated for 24 hrs by resazurin assay; format: toxicity, cell-based; settings: j774.a1, 24 h
How it was run: (§4)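 Resazurin viability assay in DMEM + 10% FBS, 1% penicillin/streptomycin, 37 °C, 5% CO₂. Seeding: HEK-293 and J774A.1 at 1×10^4 cells/mL, A549 at 5×10^3 cells/mL. After 24 h, compounds added (0.78-200 μM, 0.5% DMSO final). Resazurin added 24 h later, read after 6 h. 1% Triton X as positive control. Quadruplicate.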

Escherichia coli = assay: Antibacterial activity against Escherichia coli MC1061 assessed as inhibition of bacterial growth incubated upto 3 weeks hrs by resazurin dye based double-dilution method; format: functional, organism-based
A549 [26] = assay: Cytotoxicity against human A549 cells assessed as reduction in cell viability at 25 uM incubated for 24 hrs by resazurin assay; format: toxicity, cell-based; settings: a549, 24 h; how it was run: as §4
[27] = tested on: Mycobacterium tuberculosis; assay: Antibacterial activity against Mycobacterium tuberculosis H37Rv assessed as inhibition of bacterial growth at 100 uM incubated for 24 hrs by Alamar blue assay; format: functional, organism-based
HEK293 [28] = assay: Cytotoxicity against human HEK293 cells assessed as reduction in cell viability at 25 uM incubated for 24 hrs by resazurin assay; format: toxicity, cell-based; settings: hek293, 24 h; how it was run: as §4
A549 [29] = assay: Cytotoxicity against human A549 cells assessed as reduction in cell viability at 50 to 200 uM incubated for 24 hrs by resazurin assay; format: toxicity, cell-based; settings: a549, 24 h, dose 50-200 µM; how it was run: as §4
N-acetyltransferase Eis [30] = target: T1, N-acetyltransferase Eis; assay: Competitive inhibition of Mycobacterium tuberculosis Eis assessed as reduction in Eis-mediated kanamycin acetylation preincubated for 10 mins followed by substrate addition and measured for 2 to 5 mins using acetyl-CoA as substrate in presence of kanamycin by Lineweaver-Burk plot analysis
How it was run: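 Same DTNB-coupled Eis acetylation assay used for IC50, run as Michaelis-Menten kinetics with inhibitor at 0-1 μM. Vmax and Km from these fits used to determine mode of inhibition. Quadruplicate.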

J774.A1 [31] = assay: Cytotoxicity against mouse J774.A1 cells assessed as reduction in cell viability at 50 uM incubated for 24 hrs by resazurin assay; format: toxicity, cell-based; settings: j774.a1, 24 h; how it was run: as §4
J774.A1 [32] = assay: Cytotoxicity against mouse J774.A1 cells assessed as reduction in cell viability at 100 uM incubated for 24 hrs by resazurin assay; format: toxicity, cell-based; settings: j774.a1, 24 h; how it was run: as §4
HEK293 [33] = assay: Cytotoxicity against human HEK293 cells assessed as reduction in cell viability at 200 uM incubated for 24 hrs by resazurin assay; format: toxicity, cell-based; settings: hek293, 24 h; how it was run: as §4

SMILES	MIC [1]	Activity (Mycobacterium avium [2])	Activity [3]	Activity (Mycobacterium avium [4])	fold change (FC) [5]	MIC [6]	MIC [7]	pIC50 (N-acetyltransferase Eis [8])	MIC (Mycobacterium avium [9])	MIC [10]	MIC [11]	Activity [12]	remaining at 0.5 h [13]	Activity [14]	Activity [15]	Activity [16]	MIC [17]	Activity [18]	remaining at 0.5 h [19]	fold change (FC) [21]	further results
O=C(CCCN1CCC(O)(c2ccc(Br)cc2)CC1)c1ccc(Cl)cc1	≤ 1.25 µg/mL	Active	Active	Active	16	7.8 µM (≈ 3.41 µg/mL)	31.3 µM (≈ 13.7 µg/mL)	5.96	> 62.5 µM	62.5 µM (≈ 27.3 µg/mL)	> 62.5 µM	Active	36%	Active	Active	Active	10 µg/mL	Active	83%	4	Activity (Mycobacterium avium [20]): Active; Activity [22]: Active
O=C(CCCN1CCC(O)(c2ccc(F)cc2)CC1)c1ccc(Cl)cc1	≤ 1.25 µg/mL	Active	Active	Active	16	> 62.5 µM	> 62.5 µM	5.59	> 62.5 µM	> 62.5 µM	> 62.5 µM	Active	–	Active	Active	Active	10 µg/mL	Active	–	4	Activity [23]: Active; Activity (Mycobacterium avium [20]): Active; Activity [22]: Active
CC(C)(C)c1ccc(C(=O)CCCN2CCC(O)(c3ccc(Br)cc3)CC2)cc1	–	–	–	–	16	3.9 µM (≈ 1.79 µg/mL)	15.6 µM (≈ 7.15 µg/mL)	< 3.70	7.8 µM (≈ 3.58 µg/mL)	7.8 µM (≈ 3.58 µg/mL)	> 62.5 µM	–	56%	–	–	–	–	–	58%	4	inhibition [24]: Active; Activity (J774.A1 [25]): Toxic; inhibition (Escherichia coli): Active; Activity (A549 [26]): Toxic; inhibition [27]: Active; Activity (HEK293 [28]): Toxic
O=C(CCCN1CCC(O)(c2ccc(Cl)cc2)CC1)c1ccc(F)cc1 [HALOPERIDOL]	≤ 1.25 µg/mL	–	–	–	16	31.3 µM (≈ 11.8 µg/mL)	> 62.5 µM	6.41	62.5 µM (≈ 23.5 µg/mL)	62.5 µM (≈ 23.5 µg/mL)	> 62.5 µM	–	–	–	–	–	5 µg/mL	–	–	4	Activity (A549 [29]): 70%; pKi (N-acetyltransferase Eis [30]): 6.41; Activity (J774.A1 [31]): 100%; Activity (J774.A1 [32]): Toxic; Activity (HEK293 [33]): Non-Toxic
